High-throughput results deposited in PubChem by Broad Institute.
PAX8 inh HTS = inhibitors of PAX8-driven TPO luciferase reporter, primary screen, RMG-I cells, single concentration | SteadyGlo, 24 h | 360,000 tested, 1.2% active | AID 652154, 2013 | inhibition, % at 12.6 µM;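 active = mean replicate inhibition at least 60% with every replicate also reaching 60%; inconclusive = only one of the two criteria is met; inactive = mean below 60% and not all replicates reaching 60%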;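 note: luciferase light reporting Pax8 driven TPO promoter activity; plate controls were median of neutral control wells for no effect and mitoxantrone controls for full effect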
EWS-Fli inh = EWS/Fli-driven NR0B1 reporter inhibitors, primary screen, A673 cells, NR0B1 luciferase, luminescence, MLPCN library | viability-normalised | inhibition, % at 12.6 µM | 350,000 tested, 0.67% active | AID 651661, 2012;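 active = mean inhibition of at least 50% after viability correction, with every replicate also passing that limit; inconclusive = mean reaches 50% but only one of two replicates passes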;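 note: firefly luciferase signal divided by Alamar Blue viability fluorescence both relative to DMSO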
FGF22 binding = binders of human FGF22 protein, primary screen, FGF22 synaptogenesis inhibitor project, biophysical, thermal shift, single point | recombinant FGF22 thermal shift, SYPRO orange fluorescence; percent of sucrose octasulfate shift, DMSO zero | activity (Tm shift, normalised), % at 9.99 µM | 340,000 tested, 1.5% active;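 active = mean Tm shift, scaled 0 neutral to 100 positive control, at about 1.3% or above, every replicate too, limit read from the data; inconclusive = no clear call, values can overlap the other calls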
Target sequence (Q9HCT0 whole entry, looked up): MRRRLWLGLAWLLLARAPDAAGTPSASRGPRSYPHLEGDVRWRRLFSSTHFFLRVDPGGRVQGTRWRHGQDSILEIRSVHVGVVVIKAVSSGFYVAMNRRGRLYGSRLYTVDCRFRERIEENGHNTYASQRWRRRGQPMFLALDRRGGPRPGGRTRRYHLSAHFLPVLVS
Env fusion inh = inhibitors of HIV-1 Env-driven cell-cell fusion, primary screen, HeLa-JRFL effector, CEM21 target cells, luciferase. AID 651610, 2012. inhibition, % at 12.3 µM. 360,000 tested, 1.1% active;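 active = mean replicate inhibition score of at least 50 and every replicate individually at or above 50; inconclusive = only one of the two criteria met; inactive = mean below 50 and not all replicates reaching 50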;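 note: 0% = plate neutral controls and 100% = maraviroc near 300 nM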
FN deposition inh = inhibitors of fibronectin matrix deposition, primary screen, AH1F cells, Alexa488-fibronectin fluorescence, plate reader. 350,000 tested, 0.086% active. AH1F fibroblasts, overnight. inhibition, % at 12.6 µM;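 active = mean inhibition across replicates of 30% or more, regardless of how many single replicates reach that level; inconclusive = mean under 30% yet at least half of replicates reach 30%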;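 note: positive control wells lacked labelled fibronectin entirely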
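Assay system: AH1F fibroblasts / Quantity: 10000 cells per well / Medium: DMEM plus 2% serum, read in PBS / Reagent: labelled fibronectin 24 nM / Dosing: single dose, pinned / Times: 1 h cell attachment, overnight exposure to compound and label / Signal: fluorescence, ex 485 nm, em 525 nm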
PGC1a acetyl inh = inhibitors of PGC1a acetylation signal, primary screen, cell-based, U2OS, AlphaScreen, inhibitor mode | AlphaScreen anti-acetyl-lysine; with virally co-expressed GCN5 acetyltransferase | inhibition, % at 15.6 µM | 350,000 tested, 0.17% active | AID 651687, 2012;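 active = every replicate shows inhibition of at least 40%; inconclusive = mean inhibition at least 40% but some replicate below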;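 note: 0% = neutral control wells and 100% = positive control wells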
Starred values were filed as active, the others as inactive; ? = inconclusive; . = no result given; ! = repeats disagree; [ ] = dose if it differs, or a comment. In the library only some 3.1% were active in any assay of this set; here they are far more common.

SMILES | PAX8 inh HTS | EWS-Fli inh | FGF22 binding | Env fusion inh | FN deposition inh | PGC1a acetyl inh
C[C@@H]1CN([C@H](C)CO)C(=O)Cc2cc(NC(=O)Nc3ccc4c(c3)OCO4)ccc2O[C@@H]1CN(C)C(=O)Nc1ccc(F)cc1 | 9 | -5 | 0 | -12[16.7 µM] | . | 0
O=c1cc(CSc2ccc(Cl)cc2)nc(-c2ccccn2)[nH]1 | 69* | 14 | 0 | 31 | 18 | .
CC(CNC(=S)Nc1cc(F)cc(F)c1)CSc1ccc(Cl)cc1 (stereo unspecified) | -158 | 10 | 0 | 78* | -13 | -9
CCCCC(=O)N1CCN(c2ccc(OC)cc2[N+](=O)[O-])CC1 | 87* | 14 | 0 | . | 1 | .
Cc1cccc(N2CCN(C(=O)c3cccc(N4CCCC4=O)c3)C(C)C2)c1 (stereo unspecified) | 27 | 60* | 0 | 13 | 6 | -10
CC(=O)N(C)C[C@H]1Oc2ncc(C#Cc3ccccc3F)cc2C(=O)N([C@H](C)CO)C[C@@H]1C | . | -1 | 0 | -2[16.7 µM] | 2 | 3
Cc1nc(SCC(=O)Nc2ccc(S(=O)(=O)N3CCOCC3)cc2)c2c(C)c(C)sc2n1 | 43 | 1 | 0 | 64* | -1 | -1
CCC(=NC(C)c1ccccc1)c1c(O)n(C)c(=O)n(C)c1=O (stereo unspecified) | . | . | . | 60* | . | 10
Cc1ccc(NC(=O)Cn2ncc(Cl)c(Cl)c2=O)cc1S(=O)(=O)N1CCCCC1 | 90* | ? | 0 | 9 | 7 | -90
Cc1ccc(S(=O)(=O)n2cc(C=O)c3ccccc32)cc1 | 21 | 6 | 0 | 8 | 6 | 7
CCOc1ccc(C2NC(=O)Cc3cc(OC)c(OC)cc32)cc1 (stereo unspecified) | 5 | -4 | 0 | 2 | -1 | 7
C[C@H](CO)N1C[C@H](C)[C@H](CN(C)S(=O)(=O)c2ccc(Cl)cc2)Oc2ccc(NC(=O)C3CCCCC3)cc2CC1=O | . | 3 | 1 | 63*[16.7 µM] | . | 1
Cc1nc2ccc(C(=O)OCc3nnc(-c4ccccc4)o3)cc2nc1C | -4 | . | 0 | 0 | . | 1
C[C@@H]1CN([C@@H](C)CO)C(=O)c2cc(NC(=O)Nc3ccc(C(F)(F)F)cc3)ccc2O[C@@H](C)CCCCO[C@@H]1CN(C)Cc1ccc2c(c1)OCO2 | 101* | 0 | -1 | 18[16.7 µM] | -16 | -7
C=CCn1c(COc2ccc(Cl)cc2)nnc1SCC(=O)Nc1ccc(S(N)(=O)=O)cc1 | 64* | -7 | 0 | . | 2 | 0
CCSC1=NCCN1S(=O)(=O)c1ccc2ccccc2c1 | 1 | 3 | 44* | -6 | 5 | .
C[C@H]1NC(=O)[C@@]2(C)[C@H](c3ccccc3)[C@H]3COc4ccccc4[C@@H]3N2C1=O | -4 | -2 | 0 | 92* | -8 | .
C=CC[C@@H](CC(=O)N(CCO)Cc1ccccc1)C(=O)N[C@H](COC(=O)[C@@H](CC=C)Cc1ccc(F)cc1)c1ccccc1 | 38 | 4 | 0 | -15 | -3 | -2
COc1cccc(NC(=O)N(C)C[C@@H]2OCc3ccccc3-c3c(n(C)c4ccccc34)C(=O)N([C@@H](C)CO)C[C@@H]2C)c1 | 3 | 15 | -1 | 57*[16.7 µM] | 2 | 3
COc1ccc(-c2cc(CCCC(=O)NCCc3cc(OC)ccc3OC)no2)cc1 | . | . | . | -1 | . | -19
Cc1ccc(S(=O)(=O)CCC(=O)Nc2nc(-c3cccnc3)cs2)cc1 | -1 | 10 | 0 | -11 | 0 | .
Cc1ccc(-c2nn(CCC(=O)O)cc2/C=C\C(=O)c2ccc(Br)cc2)cc1 | 15 | 8 | 15* | -3 | 5 | .
Cc1ccccc1S(=O)(=O)NC(=O)C1(C)CCN1C(=O)CCc1ccc(Cl)cc1Cl (stereo unspecified) | 9 | -1 | 0 | 71* | 4 | -1
C[C@@H]1CN([C@H](C)CO)C(=O)c2cc(NS(=O)(=O)c3ccc(Cl)cc3)ccc2O[C@@H](C)CCCCO[C@@H]1CN(C)C(=O)Cc1ccccc1 | 17 | 4 | 0 | -17[16.7 µM] | 3 | -1
NC(=O)NCC#Cc1ccc2c(c1)[C@]1(C(=O)N2)[C@H](C(=O)O)[C@H]2C(=O)O[C@H](c3ccccc3)[C@H](c3ccccc3)N2[C@@H]1c1ccc(OCCO)cc1 | -16 | -11 | 1 | -25[16.7 µM] | . | -1
SMILES | PAX8 inh HTS | EWS-Fli inh | FGF22 binding | Env fusion inh | FN deposition inh | PGC1a acetyl inh
CC(C)CC#Cc1ccc([C@@H]2[C@@H](CO)N3C(=O)CN(S(=O)(=O)c4cccc(F)c4)C[C@@H]23)cc1 | . | 0 | . | . | -5 | -12
CCc1cc2c(nc1CC)CCCN2S(=O)(=O)c1c(C)noc1C | -31 | 8 | 43* | -7 | 0 | .
O=C(Cc1ccc(Cl)cc1Cl)Nc1ccncc1Cl | . | 11 | 0 | . | -7 | .
Nc1ccc(-c2nc3ccc(N)cc3s2)cc1 | 40 | 49 | 0 | -57 | 0 | -3
COCC(=O)Nc1ccc2c(c1)[C@H]1C[C@@H](CC(=O)NCc3cc(F)ccc3F)O[C@H](CO)[C@H]1O2 | 5 | -2 | 0 | -29[16.7 µM] | 4 | 1
CCCC1=[N+](CC(C)=O)CCn2c(C)ccc21 | 9 | 5 | 43* | 2 | -2 | .
Cc1ccccc1NC(=O)CNc1ccc(Cl)c(C(F)(F)F)c1 | 8 | . | . | -22 | 1 | -14
O=C(Nc1nc(-c2ccccn2)cs1)c1cc(Cl)ccc1[N+](=O)[O-] | 80* | -3 | 0 | -28 | 8 | .
O=[N+]([O-])c1ccc(Nc2ccccc2)c2nonc12 | -18 | 3 | 0 | -8 | 2 | .
COC(=O)c1ccc(/C=C/c2nc3ccccc3c(=O)[nH]2)cc1 | 9 | 10 | 0 | -7 | -2 | .
O=c1[nH]c(=O)n(-c2ccc(F)cc2)c2c1C(C(F)(F)F)(C(F)(F)F)N=C(c1ccc(F)cc1)N2 | 15 | 25 | 1.9* | . | 7 | .
CC(C)C[C@@H]1COCc2cn(nn2)CC[C@H](Cc2ccccc2)C(=O)N1 | -3 | 4 | 0 | 1[16.7 µM] | 4 | .
COc1cccc(NC(=O)COC(=O)C2CCN(S(=O)(=O)c3cccs3)CC2)c1 | -8 | 3 | 43* | -11 | 9 | 0
O=C(O)c1c2cc(Br)ccc2nc2[nH]c(=O)[nH]c(=O)c12 | -7 | -2 | 43* | 43 | -1 | 2
CCN(C(=O)CCS(=O)(=O)c1cc2c(cc1Cl)NC(=O)CO2)c1ccccc1 | 9 | 5 | 0 | 72* | -3 | 3
